According to ChEMBL document CHEMBL1221204, “Spliceostatin A targets SF3b and inhibits both splicing and nuclear retention of pre-mRNA” (Nat Chem Biol, 2007):
Calls of active or inactive are those of the source.

Experiments:
[1] = test system: HeLa; assay: Induction of p16 expression in human HeLa cells at 1 uM after 24 hrs by Western blotting; type: functional, cell-based
How it was run: (§1)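 HeLa S3 cells were grown in DMEM with 10% heat-inactivated FBS and treated for 24 h. Cells were sonicated in ice-cold pH 7.5 HEPES IP buffer with protease inhibitors. Extracts were separated by SDS-PAGE, blotted to PVDF and probed with anti-p16, anti-p21 and anti-p27 antibodies, with chemiluminescent detection.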

[2] = test system: HeLa; assay: Induction of p27 expression in human HeLa cells at 1 uM after 24 hrs by Western blotting; type: functional, cell-based; how it was run: as §1
[3] = test system: HeLa; assay: Induction of p21 expression in human HeLa cells at 1 uM after 24 hrs by Western blotting; type: functional, cell-based; how it was run: as §1
[4] = test system: HeLa; assay: Induction of beta-actin expression in human HeLa cells at 100 ng/ml after 14 hrs by Western blotting; type: functional, cell-based
[5] = test system: HeLa; assay: Induction of beta-tubulin expression in human HeLa cells at 100 ng/ml after 14 hrs by Western blotting; type: functional, cell-based
[6] = Half life of the compound in culture medium by HPLC analysis; type: physicochemical
[7] = target: T1, Splicing factor 3B subunit 3 (Homo sapiens) (UniProt Q15393); assay: Binding affinity to SAP130 assessed as inhibition of radio labeled beta-globin pre-mRNA splicing after 1 hr by autoradiography
T1 sequence (whole entry): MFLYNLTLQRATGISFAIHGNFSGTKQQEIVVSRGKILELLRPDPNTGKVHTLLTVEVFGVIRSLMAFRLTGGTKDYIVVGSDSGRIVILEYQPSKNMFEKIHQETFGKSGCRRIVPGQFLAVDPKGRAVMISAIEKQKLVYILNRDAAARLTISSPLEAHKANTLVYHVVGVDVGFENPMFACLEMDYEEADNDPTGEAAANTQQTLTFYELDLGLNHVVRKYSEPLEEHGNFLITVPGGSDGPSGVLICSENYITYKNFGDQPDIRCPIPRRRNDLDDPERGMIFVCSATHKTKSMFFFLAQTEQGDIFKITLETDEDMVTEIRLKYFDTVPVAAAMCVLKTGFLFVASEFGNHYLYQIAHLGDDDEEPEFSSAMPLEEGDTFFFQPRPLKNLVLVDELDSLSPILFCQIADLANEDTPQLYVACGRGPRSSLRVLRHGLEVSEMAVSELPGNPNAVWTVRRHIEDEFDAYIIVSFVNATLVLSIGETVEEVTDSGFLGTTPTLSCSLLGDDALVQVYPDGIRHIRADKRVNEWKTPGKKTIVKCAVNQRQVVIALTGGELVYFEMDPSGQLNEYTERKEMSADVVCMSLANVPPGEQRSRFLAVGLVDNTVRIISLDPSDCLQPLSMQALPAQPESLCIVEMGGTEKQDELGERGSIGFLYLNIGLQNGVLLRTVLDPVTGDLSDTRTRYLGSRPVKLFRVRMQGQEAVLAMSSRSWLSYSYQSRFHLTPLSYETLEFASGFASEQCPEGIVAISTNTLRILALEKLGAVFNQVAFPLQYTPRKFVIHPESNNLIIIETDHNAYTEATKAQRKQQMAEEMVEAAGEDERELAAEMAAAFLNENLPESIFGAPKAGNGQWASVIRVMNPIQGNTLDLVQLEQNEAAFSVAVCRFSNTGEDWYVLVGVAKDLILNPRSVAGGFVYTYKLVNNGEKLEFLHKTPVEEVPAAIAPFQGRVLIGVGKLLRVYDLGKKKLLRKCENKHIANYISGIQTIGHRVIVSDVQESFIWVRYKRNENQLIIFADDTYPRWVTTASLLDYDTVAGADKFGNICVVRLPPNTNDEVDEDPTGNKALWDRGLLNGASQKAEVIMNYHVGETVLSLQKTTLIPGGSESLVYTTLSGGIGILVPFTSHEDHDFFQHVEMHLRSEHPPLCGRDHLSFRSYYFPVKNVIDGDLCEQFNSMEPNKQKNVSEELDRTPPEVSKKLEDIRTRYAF
How it was run: (§2)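 32P-labelled, m7G-capped in vitro-transcribed pre-mRNA substrate; beta-globin (exon 1 177 nt, intron 130 nt, exon 2 148 nt) or IgM (exon C3 154 nt, intron 107 nt, exon C4 119 nt). HeLa nuclear extract preincubated with SSA (19, 58, 95, 190 nM) or methanol for 1 h at 4 °C. Splicing then run 90 min at 30 °C in 20 µl. RNA resolved on denaturing urea-PAGE; autoradiography.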

[8] = target: T1, Splicing factor 3B subunit 3 (Homo sapiens); assay: Binding affinity to SAP130 assessed as inhibition of radio labeled IgM pre-mRNA splicing after 1 hr by autoradiography; how it was run: as §2
[9] = target: T1, Splicing factor 3B subunit 3 (Homo sapiens); assay: Binding affinity to SAP130 in human HeLa cells assessed as inhibition of FLAG-tagged beta globin splicing at 100 ng/ml after 12 hrs by RT-PCR analysis; type: cell-based
[10] = target: T1, Splicing factor 3B subunit 3 (Homo sapiens); assay: Binding affinity to SAP130 in human HeLa cells assessed as inhibition of p27 mRNA splicing at 100 ng/ml after 6 hrs by RT-PCR analysis; type: cell-based
How it was run: (§3)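 HeLa cells treated 6 h with 100 ng ml-1 SSA or methanol. Total RNA isolated with TRIzol and reverse transcribed with M-MLV reverse transcriptase. PCR primers designed to detect intron-containing transcripts.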

[11] = target: T1, Splicing factor 3B subunit 3 (Homo sapiens); assay: Binding affinity to SAP130 in human HeLa cells assessed as inhibition of beta-tubulin mRNA splicing at 100 ng/ml after 6 hrs by RT-PCR analysis; type: cell-based; how it was run: as §3
[12] = target: T1, Splicing factor 3B subunit 3 (Homo sapiens); assay: Binding affinity to SAP130 in human HeLa cells assessed as inhibition of beta-actin mRNA splicing at 100 ng/ml after 6 hrs by RT-PCR analysis; type: cell-based; how it was run: as §3
[13] = target: T1, Splicing factor 3B subunit 3 (Homo sapiens); assay: Binding affinity to SAP130 in human HeLa cells assessed as inhibition of p27 pre-mRNA splicing between exon 1 and exon 2 at […] after 12 hrs by RT-PCR analysis; type: cell-based
[14] = target: T1, Splicing factor 3B subunit 3 (Homo sapiens); assay: Binding affinity to SAP130 in human HeLa cells assessed as inhibition of p27 pre-mRNA splicing between exon 1 and intron 2 at […] after 12 hrs by RT-PCR analysis; type: cell-based
[15] = target: T1, Splicing factor 3B subunit 3 (Homo sapiens); assay: Binding affinity to SAP130 in human HeLa cells assessed as inhibition of IkappaBalpha pre-mRNA splicing between exon 1 and exon 4 at […] after 12 hrs by RT-PCR analysis; type: cell-based
[16] = test system: HeLa; assay: Induction of subcellular localization of poly(A) RNA in human HeLa cells at 100 ng/ml after 3 hrs using digoxigenin-labeled oligo-Dt probe; type: functional, cell-based
How it was run: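 HeLa cells treated with SSA (100 ng ml-1, 3 h) or MeOH. Fixed in 3% formaldehyde 15 min; permeabilized with 0.5% Triton X-100 on ice. Hybridized at 42 °C with 3'-digoxigenin oligo-dT in 2× SSC, 20% formamide, 1 mg ml-1 tRNA, 10% dextran sulfate. Washed; detected with anti-digoxigenin then FITC anti-mouse IgG.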

[17] = test system: HeLa; assay: Induction of subcellular localization of SC35 in human HeLa cells at 100 ng/ml after 3 hrs; type: functional, cell-based
How it was run: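 HeLa cells treated with SSA (100 ng ml-1, 3 h) or MeOH. Fixed in 3% formaldehyde, permeabilized with 1% Triton X-100, blocked with 5% FBS-PBS. Stained with anti-SC35 and an Alexa 488 anti-mouse secondary; fluorescence microscopy at 100×.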

[18] = test system: HEK-293T; assay: Induction of intron translation of HA-tagged truncated p27 gene in HEK293T cells at 100 ng/ml for 14 hrs; type: functional, cell-based; conditions: Homo sapiens
How it was run: (§4)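 HEK 293T cells transfected (Lipofectamine 2000) with the p27-int-HA reporter. Correct splicing yields p27-Myc; translated intron yields p27*-HA. Cells treated with or without SSA at 100 ng ml-1 for 14 h. Myc- and HA-tagged products detected by western blotting.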

[19] = test system: HEK-293T; assay: Induction of intron translation of Myc-tagged p27 gene in HEK293T cells at 100 ng/ml for 14 hrs by Western blotting; type: functional, cell-based; conditions: Homo sapiens; how it was run: as §4
[20] = test system: HeLa; assay: Induction of truncated p27 expression in SAP155-targeting siRNA-transfected human HeLa cells; type: functional, cell-based
How it was run: (§5)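 HeLa cells transfected with siRNA against SAP155, SAP145 or SAP130 using DharmaFECT 1. Knockdown and the truncated p27* form detected by western blotting of cell extracts.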

[21] = test system: HeLa; assay: Induction of truncated p27 expression in SAP145-targeting siRNA-transfected human HeLa cells; type: functional, cell-based; how it was run: as §5
[22] = test system: HeLa; assay: Induction of truncated p27 expression in SAP130-targeting siRNA-transfected human HeLa cells; type: functional, cell-based; how it was run: as §5
[23] = test system: HeLa; assay: Induction of subcellular localization of SAP155 in SAP155-targeting siRNA-transfected human HeLa cells after 3 days; type: functional, cell-based
[24] = test system: HeLa; assay: Induction of subcellular localization of SAP145 in SAP145-targeting siRNA-transfected human HeLa cells after 3 days; type: functional, cell-based
[25] = target: Cyclin-dependent kinase 2 (Homo sapiens) (UniProt P24941); assay: Induction of CDK2 in HEK293T cells transfected with FLAG-tagged truncated p27 at 190 nM by Western blot analysis; type: cell-based; conditions: HEK-293T
How it was run: (§6)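 HEK 293T cells were transfected with pcDNA3.1, FLAG-p27 or FLAG-p27*, or were treated with MeOH, FR901464 (20, 200 nM) or SSA (190 nM). CDK2 was immunoprecipitated and its kinase activity read by autoradiography with histone H1 and (gamma-32P)ATP. Associated proteins were detected by western blotting.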

[26] = target: Cyclin-dependent kinase 2 (Homo sapiens) (UniProt P24941); assay: Induction of CDK2 in HEK293T cells transfected with FLAG-tagged p27 at 190 nM by Western blot analysis; type: cell-based; conditions: HEK-293T; how it was run: as §6
[27] = test system: SF3B1/SF3B2/SF3B3 (Homo sapiens); assay: Displacement of Ac-SSA from SF3b SAP155/SAP145/SAP130 complex in human HeLa cells by competition binding assay

CC(/C=C/C(=O)NO)=C\[C@@H](C)C(=O)c1ccc(N(C)C)cc1
active: Activity [1] | Activity [2] | Activity [3]

CO[C@]1(C)C[C@@]2(CO2)[C@H](O)[C@@H](/C=C/C(C)=C/C[C@@H]2O[C@H](C)[C@H](NC(=O)/C=C\[C@H](C)OC(C)=O)C[C@@H]2C)O1
active: Activity [4] | Activity [5] | Activity [7] Dose-dependent effect | inhibition [8] | Activity [9] | inhibition [10] | inhibition [11] | inhibition [12] | Activity [13] | Activity [14] | Activity [15] | Activity [16] | Activity [17] | Activity [18] | Activity [19] | Activity [20] | Activity [21] | Activity [22] | Activity [23] | Activity [24] | Activity [27]
6 min: half-life [6]
inactive: Activity [25] | Activity [26]
